According to ChEMBL document CHEMBL4673340 (J Med Chem, 2020):

Key:
[1] = Toxicity in BALB/c nude mouse xenografted with human MDA-MB-436 cells assessed as induction of body weight loss at 1.6 to […], po BID for 28 days followed by treatment was interruption and monitored for additional 2 months; format: organism-based; details: in vivo, dose 1.6-3.1 mg/kg, time 28 day
MDA-MB-436 [2] = assay: Antitumor activity against human MDA-MB-436 cells xenografted in BALB/c nude mouse assessed as inhibition of tumor growth at 1.6 to […], po BID for 28 days followed by treatment was interruption and monitored for additional 2 months; format: functional, organism-based; details: dose lower […], dose upper […], time 28.0 day
[3] = Ratio of drug level in brain to plasma of C57BL/6 mouse brain at 10 mg/kg, po after 2 hrs; format: ADME, organism-based
Procedure, shortened: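 C57BL/6 mice were given 10 mg/kg po in 0.5% MC and sampled at 1, 2 and 4 h. Brain was homogenized in 3 volumes of saline, and brain and plasma were protein-precipitated with acetonitrile, then measured by LC-MS/MS. Brain (ng/g) was expressed as a percentage of plasma (ng/mL). Values are means of three mice.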

[4] = Toxicity in BALB/c nude mouse xenografted with human NCI-H209 cells assessed as drug tolerability at […], po BID for 28 days and co-treated with 50 mg/kg, po QD TMZ for 5 consecutive days at start of study and again 14 days later relative to TMZ alone; format: organism-based; details: in vivo, dose 0.75 mg/kg, time 28 day
[5] = Drug level in C57BL/6 mouse plasma at 10 mg/kg, po after 2 hrs; format: ADME, organism-based
Procedure, shortened: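 C57BL/6 mice (n=3) dosed orally at 10 mg/kg in 0.5% MC. Plasma and brain are sampled at 1, 2 and 4 h. Brain is homogenized in 3 volumes of saline, then acetonitrile protein precipitation; plasma is likewise precipitated. Both are analysed by LC–MS/MS and reported as means.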

[6] = biological target: Solute carrier organic anion transporter family member 1B3 (Homo sapiens, UniProt Q9NPD5); assay: Inhibition of OATP1B3 (unknown origin)
Solute carrier organic anion transporter family member 1B3, sequence (Q9NPD5 whole entry): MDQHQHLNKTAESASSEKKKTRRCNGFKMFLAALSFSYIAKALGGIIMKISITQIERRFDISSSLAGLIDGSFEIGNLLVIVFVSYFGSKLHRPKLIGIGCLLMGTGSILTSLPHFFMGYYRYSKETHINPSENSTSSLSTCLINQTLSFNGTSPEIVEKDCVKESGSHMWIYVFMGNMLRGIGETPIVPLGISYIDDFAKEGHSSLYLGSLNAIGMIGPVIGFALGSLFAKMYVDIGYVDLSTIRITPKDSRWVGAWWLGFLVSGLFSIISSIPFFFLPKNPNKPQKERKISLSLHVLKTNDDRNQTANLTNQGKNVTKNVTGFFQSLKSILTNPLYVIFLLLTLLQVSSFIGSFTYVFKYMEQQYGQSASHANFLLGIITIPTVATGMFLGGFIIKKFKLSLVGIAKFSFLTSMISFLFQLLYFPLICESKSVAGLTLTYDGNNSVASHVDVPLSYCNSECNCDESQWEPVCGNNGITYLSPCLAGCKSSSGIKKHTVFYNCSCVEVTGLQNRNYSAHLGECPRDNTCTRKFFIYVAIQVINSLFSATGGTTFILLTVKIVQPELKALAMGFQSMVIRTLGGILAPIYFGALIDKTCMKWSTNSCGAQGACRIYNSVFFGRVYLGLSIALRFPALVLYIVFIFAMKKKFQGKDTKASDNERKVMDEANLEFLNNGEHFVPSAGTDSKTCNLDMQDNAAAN

[7] = biological target: Solute carrier family 22 member 6 (Homo sapiens, UniProt Q4U2R8); assay: Inhibition of OAT1 (unknown origin)
Solute carrier family 22 member 6, sequence (Q4U2R8 whole entry): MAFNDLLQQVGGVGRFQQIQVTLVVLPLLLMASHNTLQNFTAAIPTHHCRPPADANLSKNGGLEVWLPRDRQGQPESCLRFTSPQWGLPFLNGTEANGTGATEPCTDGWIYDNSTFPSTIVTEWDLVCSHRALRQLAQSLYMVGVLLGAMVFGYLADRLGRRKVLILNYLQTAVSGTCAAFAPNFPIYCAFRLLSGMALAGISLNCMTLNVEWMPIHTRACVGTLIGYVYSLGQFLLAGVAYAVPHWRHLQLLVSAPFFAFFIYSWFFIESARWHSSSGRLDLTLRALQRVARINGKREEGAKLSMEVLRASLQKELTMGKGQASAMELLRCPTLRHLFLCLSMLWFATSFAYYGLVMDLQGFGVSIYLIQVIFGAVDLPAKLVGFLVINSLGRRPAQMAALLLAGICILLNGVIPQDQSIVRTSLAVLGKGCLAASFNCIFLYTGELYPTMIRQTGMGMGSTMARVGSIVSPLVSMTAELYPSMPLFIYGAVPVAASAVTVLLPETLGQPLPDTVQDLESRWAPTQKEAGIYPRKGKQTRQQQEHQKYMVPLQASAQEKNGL

[8] = biological target: Solute carrier organic anion transporter family member 1B1 (Homo sapiens, UniProt Q9Y6L6); assay: Inhibition of OATP1B1 (unknown origin)
Solute carrier organic anion transporter family member 1B1, sequence (Q9Y6L6 whole entry): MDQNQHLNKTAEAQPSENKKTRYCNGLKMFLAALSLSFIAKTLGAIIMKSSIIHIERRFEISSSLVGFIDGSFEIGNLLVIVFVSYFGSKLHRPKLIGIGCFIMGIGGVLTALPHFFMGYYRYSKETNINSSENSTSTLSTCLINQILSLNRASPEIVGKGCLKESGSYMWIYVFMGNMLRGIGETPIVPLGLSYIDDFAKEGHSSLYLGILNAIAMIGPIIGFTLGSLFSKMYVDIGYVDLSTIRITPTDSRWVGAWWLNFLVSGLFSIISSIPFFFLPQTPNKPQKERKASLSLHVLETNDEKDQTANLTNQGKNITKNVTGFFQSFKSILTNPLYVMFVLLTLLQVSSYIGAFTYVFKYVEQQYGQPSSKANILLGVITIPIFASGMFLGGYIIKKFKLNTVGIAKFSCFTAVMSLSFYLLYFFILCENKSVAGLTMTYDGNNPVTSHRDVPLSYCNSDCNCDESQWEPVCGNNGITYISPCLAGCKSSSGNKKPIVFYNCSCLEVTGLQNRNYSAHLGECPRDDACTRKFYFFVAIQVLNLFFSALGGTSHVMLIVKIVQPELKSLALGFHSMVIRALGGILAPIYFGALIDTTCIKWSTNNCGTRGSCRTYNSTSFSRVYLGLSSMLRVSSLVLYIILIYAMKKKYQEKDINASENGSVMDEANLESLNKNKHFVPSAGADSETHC

BCRP = BCRP (Homo sapiens, UniProt Q9UNQ0); assay: Inhibition of BCRP (unknown origin) at 30 uM; details: not told
[9] = Oral bioavailability in Beagle dog at 2 mg/kg by LC-MS/MS analysis; format: ADME, organism-based, Canis lupus familiaris; details: in vivo
Procedure, shortened: (§1)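 Beagle dogs, three per group. iv 1 mg/kg in 25% DMA in water; oral 2 mg/kg. Values are means of three dogs.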

[10] = AUC (0 to infinity) in Beagle dog at 2 mg/kg, po by LC-MS/MS analysis; format: ADME, organism-based, Canis lupus familiaris; set-up: route oral, time infinity, dose 2 mg/kg; details: in vivo
Procedure, shortened: (§2)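 Three Beagle dogs; iv dose 1 mg/kg in 25% DMA in water; oral dose 2 mg/kg in 0.5% CMC-Na. Plasma drug concentrations are measured by LC–MS/MS. Values are the mean of three dogs.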

[11] = Volume of distribution at steady state in Beagle dog at 1 mg/kg, iv by LC-MS/MS analysis; format: ADME, organism-based, Canis lupus familiaris; details: in vivo, read-out: Vdss; procedure, shortened: as §1
[12] = Clearance in Beagle dog at 1 mg/kg, iv by LC-MS/MS analysis; format: ADME, organism-based, Canis lupus familiaris; details: in vivo; procedure, shortened: as §2
[13] = Volume of distribution at steady state in Sprague-Dawley rat at 2 mg/kg, iv by LC-MS/MS analysis; format: ADME, organism-based; details: in vivo, read-out: Vdss
Procedure, shortened: (§3)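 Pharmacokinetics in Sprague-Dawley rats, three per group. iv 2 mg/kg in 38% DMA in water; po 5 mg/kg. Plasma was protein-precipitated, diluted with water and analysed by LC-MS/MS using an acetonitrile/0.1% formic acid gradient. Values are means of three rats.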

[14] = Half life in ICR mouse at 10 mg/kg, po by LC-MS/MS analysis; format: ADME, organism-based; details: in vivo
Procedure, shortened: (§4)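 Male/female unspecified ICR mice, n=3 per route. Intravenous 1 mg/kg in 5% DMA in water; oral 10 mg/kg in 0.5% MC. Plasma is processed by protein precipitation and analysed by LC–MS/MS using an acetonitrile/0.1% formic acid gradient. Values are means of the three animals.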

[15] = Tmax in ICR mouse at 10 mg/kg, po by LC-MS/MS analysis; format: ADME, organism-based; details: in vivo
Procedure, shortened: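 Three ICR mice per arm. iv dose 1 mg/kg in 5% DMA in water; oral dose 10 mg/kg in 0.5% MC. Plasma was processed by protein precipitation, diluted with water and quantified by LC-MS/MS (C18 column, acetonitrile/0.1% formic acid gradient). Values are means of three animals.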

[16] = Cmax in ICR mouse at 10 mg/kg, po by LC-MS/MS analysis; format: ADME, organism-based; set-up: route oral, dose 10 mg/kg; details: in vivo; procedure, shortened: as §4
[17] = Half life in ICR mouse at 1 mg/kg, iv by LC-MS/MS analysis; format: ADME, organism-based; details: in vivo; procedure, shortened: as §4
[18] = Unbound fraction in mouse plasma; format: ADME, cell-free
[19] = Unbound fraction in human plasma; format: ADME, cell-free
[20] = Clearance in human liver microsomes; format: ADME, Microsome
Cytochrome P450 2C19 = Cytochrome P450 2C19 (Homo sapiens, UniProt P33261); assay: Inhibition of CYP2C19 (unknown origin); format: ADME
Cytochrome P450 2C19, sequence (P33261 whole entry): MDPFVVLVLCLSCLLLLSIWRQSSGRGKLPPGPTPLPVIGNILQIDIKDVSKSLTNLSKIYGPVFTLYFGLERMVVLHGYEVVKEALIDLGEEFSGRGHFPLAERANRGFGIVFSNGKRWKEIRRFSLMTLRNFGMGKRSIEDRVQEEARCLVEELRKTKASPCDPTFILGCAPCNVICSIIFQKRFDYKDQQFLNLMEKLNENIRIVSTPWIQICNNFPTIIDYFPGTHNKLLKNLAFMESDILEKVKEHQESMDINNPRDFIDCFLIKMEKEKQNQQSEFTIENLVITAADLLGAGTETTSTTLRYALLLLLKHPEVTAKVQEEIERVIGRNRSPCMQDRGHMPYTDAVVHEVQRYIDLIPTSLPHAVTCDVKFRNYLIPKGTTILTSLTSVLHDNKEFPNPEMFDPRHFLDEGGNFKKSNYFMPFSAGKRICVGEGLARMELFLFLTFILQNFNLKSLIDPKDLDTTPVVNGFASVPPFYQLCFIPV

Cytochrome P450 2C8 = Cytochrome P450 2C8 (Homo sapiens, UniProt P10632); assay: Inhibition of CYP2C8 (unknown origin); format: ADME
Cytochrome P450 2C8, sequence (P10632 whole entry): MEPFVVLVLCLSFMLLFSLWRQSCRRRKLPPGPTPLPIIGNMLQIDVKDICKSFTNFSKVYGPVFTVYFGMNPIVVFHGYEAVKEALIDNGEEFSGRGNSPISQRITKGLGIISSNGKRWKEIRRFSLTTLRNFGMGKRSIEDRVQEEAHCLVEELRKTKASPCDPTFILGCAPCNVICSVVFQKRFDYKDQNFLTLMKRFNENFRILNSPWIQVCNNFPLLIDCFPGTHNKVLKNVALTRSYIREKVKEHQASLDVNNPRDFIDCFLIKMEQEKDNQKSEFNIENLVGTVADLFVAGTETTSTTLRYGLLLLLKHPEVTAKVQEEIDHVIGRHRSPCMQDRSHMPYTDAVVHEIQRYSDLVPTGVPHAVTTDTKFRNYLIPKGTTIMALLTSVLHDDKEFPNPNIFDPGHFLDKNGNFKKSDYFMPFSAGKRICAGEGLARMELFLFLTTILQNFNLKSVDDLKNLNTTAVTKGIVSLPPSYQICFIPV

MDA-MB-436 [21] = assay: Antiproliferation activity against human MDA-MB-436 cells expressing BRCA1 mutant incubated for 7 days by CellTiter-Glo luminescent cell viability assay; format: functional, cell-based; details: MDA-MB-436, 168 h
Procedure, shortened: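 Seeding density is set per line for log growth over 7 days. Cells attach 16 h, then are treated in duplicate with a 10-point dilution series for 7 days. CellTiter-Glo luminescence (ATP) is read, and viability is expressed relative to mock-treated control. EC50 is the mean of three independent experiments run in triplicate.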

[22] = biological target: Protein mono-ADP-ribosyltransferase PARP6 (Homo sapiens, UniProt Q2NL67); assay: Inhibition of PARP-6 (unknown origin) pre-incubated for 30 mins before addition of activated DNA and NAD by chemiluminescent assay
Protein mono-ADP-ribosyltransferase PARP6, sequence (Q2NL67 whole entry, canonical isoform): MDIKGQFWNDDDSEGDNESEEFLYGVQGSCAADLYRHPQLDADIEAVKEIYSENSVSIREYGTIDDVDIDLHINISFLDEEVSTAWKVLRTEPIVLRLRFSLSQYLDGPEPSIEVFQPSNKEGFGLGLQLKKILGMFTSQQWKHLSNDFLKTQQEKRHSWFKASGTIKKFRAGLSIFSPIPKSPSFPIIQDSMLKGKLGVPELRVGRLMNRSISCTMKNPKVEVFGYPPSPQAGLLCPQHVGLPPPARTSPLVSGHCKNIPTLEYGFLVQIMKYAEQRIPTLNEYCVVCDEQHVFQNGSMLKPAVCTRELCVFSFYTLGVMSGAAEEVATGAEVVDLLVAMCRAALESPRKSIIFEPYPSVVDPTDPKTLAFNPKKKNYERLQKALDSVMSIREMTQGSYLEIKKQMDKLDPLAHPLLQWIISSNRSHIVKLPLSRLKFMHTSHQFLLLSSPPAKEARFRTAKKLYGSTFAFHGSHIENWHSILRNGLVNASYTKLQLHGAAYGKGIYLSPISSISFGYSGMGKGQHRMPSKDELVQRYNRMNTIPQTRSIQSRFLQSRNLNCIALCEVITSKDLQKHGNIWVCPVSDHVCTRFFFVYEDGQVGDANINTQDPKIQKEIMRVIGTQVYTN
Procedure, shortened: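 Chemiluminescent kit assay. Histone-coated wells were incubated for 30 min with the PARP isoform and increasing inhibitor concentrations. A substrate mix of NAD plus biotinylated NAD with activated DNA was then added. The biotinylated PARylation product was read with streptavidin-HRP and HRP substrate. IC50 was taken from residual enzyme activity across the concentration series.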

[23] = Oral bioavailability in Sprague-Dawley rat at 5 mg/kg by LC-MS/MS analysis; format: ADME, organism-based; details: in vivo; procedure, shortened: as §3
[24] = Clearance in mouse liver microsomes; format: ADME, Microsome; details: read-out: CLH
hERG (KCNH2) = hERG (KCNH2) (Homo sapiens, UniProt Q12809); assay: Inhibition of human ERG activity at 20 uM by functional cellular assay
hERG (KCNH2), sequence (Q12809 whole entry): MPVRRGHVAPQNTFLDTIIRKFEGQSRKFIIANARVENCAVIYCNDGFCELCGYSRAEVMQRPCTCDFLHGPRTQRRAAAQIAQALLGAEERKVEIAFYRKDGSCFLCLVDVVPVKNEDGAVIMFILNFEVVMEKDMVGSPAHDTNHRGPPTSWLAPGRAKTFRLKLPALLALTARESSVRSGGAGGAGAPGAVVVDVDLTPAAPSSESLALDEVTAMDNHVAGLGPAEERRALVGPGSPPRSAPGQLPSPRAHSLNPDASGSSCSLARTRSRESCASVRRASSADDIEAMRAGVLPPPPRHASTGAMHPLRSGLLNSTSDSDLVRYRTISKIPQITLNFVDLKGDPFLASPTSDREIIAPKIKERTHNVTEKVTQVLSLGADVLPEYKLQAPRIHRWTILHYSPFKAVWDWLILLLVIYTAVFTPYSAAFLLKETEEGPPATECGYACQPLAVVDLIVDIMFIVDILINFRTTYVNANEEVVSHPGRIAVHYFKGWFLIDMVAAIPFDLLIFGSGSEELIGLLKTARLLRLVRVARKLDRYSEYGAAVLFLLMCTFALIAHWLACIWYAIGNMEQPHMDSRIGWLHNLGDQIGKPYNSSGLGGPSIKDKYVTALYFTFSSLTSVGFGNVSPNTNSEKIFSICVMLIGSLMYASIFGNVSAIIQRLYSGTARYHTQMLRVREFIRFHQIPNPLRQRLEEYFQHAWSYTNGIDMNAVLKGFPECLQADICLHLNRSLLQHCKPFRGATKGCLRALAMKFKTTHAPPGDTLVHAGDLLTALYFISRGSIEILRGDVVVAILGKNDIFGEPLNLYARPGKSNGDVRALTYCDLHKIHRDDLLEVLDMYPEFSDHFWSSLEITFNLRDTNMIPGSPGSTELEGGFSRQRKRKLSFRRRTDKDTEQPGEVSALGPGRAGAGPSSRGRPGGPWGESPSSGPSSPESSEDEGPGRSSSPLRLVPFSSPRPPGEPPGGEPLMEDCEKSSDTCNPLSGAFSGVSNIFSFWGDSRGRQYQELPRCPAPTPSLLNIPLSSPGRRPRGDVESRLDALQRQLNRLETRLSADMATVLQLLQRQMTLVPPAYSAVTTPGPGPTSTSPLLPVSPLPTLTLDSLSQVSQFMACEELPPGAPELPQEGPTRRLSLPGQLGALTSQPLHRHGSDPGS

[25] = Inhibition of PARylation in PBMC in patient with ovarian cancer at >= 10 mg BID during phase I study; format: functional, Homo sapiens; details: dose mg >=10
[26] = Tmax in Sprague-Dawley rat at 5 mg/kg, po by LC-MS/MS analysis; details: in vivo
[27] = AUC ( 0 to infinity) in Sprague-Dawley rat at 5 mg/kg, po by LC-MS/MS analysis; details: in vivo

C[C@]12CCCN1CC1=NNC(=O)c3cc(F)cc4[nH]c2c1c34 [PAMIPARIB]
Activity [1]: Non-Toxic | TGI (MDA-MB-436 [2]): Dose-dependent effect | BPR [3]: 18.9% | Activity [4]: Non-Toxic | concentration at 2 h [5]: 1.33 µg/mL | IC50 [6]: 19.4 µM | IC50 [7]: 47.8 µM | IC50 [8]: 19.4 µM | inhibition at 30 µM (BCRP): 43% | bioavailability [9]: 72.6% | AUC(0-inf) [10]: 1.6 µg·h/mL | Vd [11]: 2.09 L/kg | CL [12]: 0.912 L/h/kg | Vd [13]: 6.92 L/kg | half-life [14]: 3.16 h | Tmax [15]: 0.583 h | Cmax [16]: 2.71 µg/mL | half-life [17]: 3.95 h | fraction unbound [18]: 0.15 | fraction unbound [19]: 0.043 | microsomal CLint [20]: 7.9 µL/min/mg | IC50 (Cytochrome P450 2C19): > 10 µM | IC50 (Cytochrome P450 2C8): > 10 µM | EC50 (MDA-MB-436 [21]): 0.0106 µM | IC50 [22]: > 100 µM | bioavailability [23]: 93.7% | CLint scaled [24]: 0.774 L/h/kg | inhibition at 20 µM (hERG (KCNH2)): 51% | inhibition (INH) [25]: >80% | Tmax [26]: 1 h | AUC(0-inf) [27]: 3.47 µg·h/mL
